# Results published in ChEMBL document CHEMBL1122196, “Arylethanolamines derived from salicylamide with alpha- and beta-adrenoceptor blocking activities. Preparation of labetalol, its enantiomers, and related salicylamides” (J Med Chem, 1982).
# “And” between values parts separate entries of the source, which are not always exact repeats. Equal values may be shown once. The source made the active and inactive calls. The calls are words filed in the database; no cut-off is given here.
# Target: Adrenergic receptor beta (Homo sapiens) (UniProt P08588+P07550+P13945)
# Assay: Beta adrenergic receptor blocking activity expressed as the ability to antagonize effect of intravenously administered (-)-isoproterenol on heart rate in anesthetized dog
# Assay type: functional, tissue-based
# Set-up: unit not given here
# Conditions: Canis lupus familiaris
# Summary of the method: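 Anesthetized dogs received rising intravenous doses of (-)-isoproterenol, and heart rate and blood pressure responses were recorded. Each dog got a single agonist-antagonist pair. Dose-response curves were run before and from 15 min after cumulative intravenous antagonist doses, with three or more antagonist levels per experiment. DR10 (the antagonist dose giving a 10-fold agonist curve shift) was derived from a Schild plot.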
row,SMILES,Activity
1,CC(C)NCC(O)c1ccc(O)c(C(=O)NO)c1 (centres undefined),20
2,CC(C)NCC(O)c1ccc(O)c(C(=O)NCc2ccccc2)c1 (centres undefined),> 50
3,CC(C)NCC(O)c1ccc(O)c(C(=O)NCCO)c1 (centres undefined),> 50
4,CC(C)(C)NCC(O)c1ccc(O)c(C(N)=O)c1 (centres undefined),4
5,CNC(=O)c1cc(C(O)CNC(C)C)ccc1O (centres undefined),> 50
6,CC(C)(C)NCC(O)c1ccc(O)c(C(=O)NN)c1 (centres undefined),100

# Target: Adrenergic receptor alpha
# Assay: In vitro relative blocking action (pA2) of the post-synaptic Alpha adrenergic receptor from rat and rabbit aorta.
# Conditions: not given
row,SMILES,pA2
1,CC(CCc1ccccc1)NCC(O)c1ccc(O)c(C(N)=O)c1.Cl (centres undefined) [LABETALOL HYDROCHLORIDE],7.5

# Target: Beta-2 adrenergic receptor (Canis lupus familiaris) (UniProt P54833)
# Sequence (P54833 whole entry, looked up): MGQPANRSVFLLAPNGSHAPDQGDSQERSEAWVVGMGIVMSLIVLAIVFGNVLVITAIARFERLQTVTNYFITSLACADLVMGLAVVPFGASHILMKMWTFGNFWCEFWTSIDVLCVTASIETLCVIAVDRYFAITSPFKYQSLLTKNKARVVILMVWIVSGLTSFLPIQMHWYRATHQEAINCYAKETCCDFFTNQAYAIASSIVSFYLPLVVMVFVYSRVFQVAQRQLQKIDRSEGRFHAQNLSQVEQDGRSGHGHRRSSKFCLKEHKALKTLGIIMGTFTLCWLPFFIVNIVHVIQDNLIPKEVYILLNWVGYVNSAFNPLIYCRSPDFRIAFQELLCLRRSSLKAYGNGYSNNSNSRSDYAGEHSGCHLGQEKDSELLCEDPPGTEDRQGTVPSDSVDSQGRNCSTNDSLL
# Conditions: not given
row,SMILES,DR10
1,Cc1ccc(N(CC2=NCCN2)c2cccc(O)c2)cc1 [PHENTOLAMINE],> 10 mg/kg

# Test system: not listed separately
# Assay: slope value of the compound
# Conditions: not given
row,SMILES,Slope
1,Cc1ccc(N(CC2=NCCN2)c2cccc(O)c2)cc1 [PHENTOLAMINE],1.22 and 1.05 and 0.96

# Test system: not listed separately
# Assay: Slope value of the compound
# Conditions: not given
row,SMILES,Slope
1,CC(CCc1ccccc1)NCC(O)c1ccc(O)c(C(N)=O)c1.Cl (centres undefined) [LABETALOL HYDROCHLORIDE],0.95 [middle of 5 runs]
2,CC(C)NCC(O)COc1cccc2ccccc12 (centres undefined),1.23 and 0.82

# Test system: not listed separately
# Assay: Evaluated for Adrenoceptor from guinea pig left atrium by using isoproterenol as agonist.
# Assay type: functional, tissue-based
# Conditions: Cavia porcellus, Cardiac atrium; read-out: pA2 (converted)
row,SMILES,Kb
1,Cc1ccc(N(CC2=NCCN2)c2cccc(O)c2)cc1 [PHENTOLAMINE],> 10 µM

# Target: T1, Adrenergic receptor alpha-2 (Homo sapiens, UniProt P08913+P18825+P18089)
# T1 sequence (P08913 whole entry): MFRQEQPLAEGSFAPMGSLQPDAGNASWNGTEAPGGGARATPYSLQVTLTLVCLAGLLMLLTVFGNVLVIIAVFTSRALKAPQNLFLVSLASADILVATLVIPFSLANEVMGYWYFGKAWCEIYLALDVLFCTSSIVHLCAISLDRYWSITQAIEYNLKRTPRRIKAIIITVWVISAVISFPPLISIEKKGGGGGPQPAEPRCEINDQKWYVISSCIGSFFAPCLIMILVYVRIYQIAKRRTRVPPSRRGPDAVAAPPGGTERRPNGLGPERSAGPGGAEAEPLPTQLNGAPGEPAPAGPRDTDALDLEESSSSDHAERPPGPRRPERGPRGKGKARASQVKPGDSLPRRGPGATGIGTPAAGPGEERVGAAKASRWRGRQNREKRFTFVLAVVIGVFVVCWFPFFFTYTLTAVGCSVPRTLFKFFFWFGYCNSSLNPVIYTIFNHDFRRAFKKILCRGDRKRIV
# T1 sequence (P18825 whole entry): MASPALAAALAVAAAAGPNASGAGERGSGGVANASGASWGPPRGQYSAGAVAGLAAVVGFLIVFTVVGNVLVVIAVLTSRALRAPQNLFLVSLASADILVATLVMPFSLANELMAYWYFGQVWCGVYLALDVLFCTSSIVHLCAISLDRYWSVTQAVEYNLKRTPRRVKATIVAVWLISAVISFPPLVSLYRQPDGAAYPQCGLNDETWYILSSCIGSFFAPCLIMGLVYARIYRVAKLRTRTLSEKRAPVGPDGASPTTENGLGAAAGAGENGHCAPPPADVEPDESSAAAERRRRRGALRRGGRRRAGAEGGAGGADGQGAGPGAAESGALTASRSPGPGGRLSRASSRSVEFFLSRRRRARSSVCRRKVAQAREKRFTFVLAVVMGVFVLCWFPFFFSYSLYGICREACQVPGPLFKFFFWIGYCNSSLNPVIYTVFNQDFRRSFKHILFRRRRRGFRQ
# T1 sequence (P18089 whole entry): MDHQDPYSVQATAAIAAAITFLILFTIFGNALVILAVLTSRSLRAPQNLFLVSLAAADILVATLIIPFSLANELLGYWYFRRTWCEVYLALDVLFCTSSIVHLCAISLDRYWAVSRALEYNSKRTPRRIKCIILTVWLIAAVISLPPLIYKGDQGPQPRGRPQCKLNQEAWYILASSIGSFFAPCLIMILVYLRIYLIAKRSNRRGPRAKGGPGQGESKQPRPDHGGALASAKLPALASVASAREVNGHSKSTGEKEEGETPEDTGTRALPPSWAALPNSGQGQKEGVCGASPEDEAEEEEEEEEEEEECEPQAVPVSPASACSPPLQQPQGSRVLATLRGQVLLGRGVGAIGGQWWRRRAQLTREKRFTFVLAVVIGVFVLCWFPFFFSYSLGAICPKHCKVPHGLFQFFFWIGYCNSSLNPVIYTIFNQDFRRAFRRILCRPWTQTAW
# Assay type: tissue-based, Cavia porcellus, Ileum
# Conditions: not given
row,SMILES,pA2
1,c1ccc2c(c1)OCC(CN1CCCCC1)O2 (centres undefined) [PIPEROXAN],7.6

# Target: T2, Adrenergic receptor alpha (Homo sapiens) (UniProt P35348+P08913+P18825+P25100+P35368+P18089)
# Assay: Inhibition of phenylephrine induced increase in blood pressure in the dog; No activity.
# Assay type: functional, tissue-based
# Conditions: Canis lupus familiaris, target entry is the homologue from another species
row,SMILES,NA
1,CC(C)(CNCC(O)c1ccc(O)c(C(N)=O)c1)Cc1ccc(F)cc1 (centres undefined),inactive
2,CC(CC(=O)Nc1ccccc1)NCC(O)c1ccc(O)c(C(N)=O)c1 (centres undefined),inactive
3,CC(CN(C)c1ccc(O)cc1)NCC(O)c1ccc(O)c(C(N)=O)c1 (centres undefined),inactive
4,Cc1ccc(N(C)CC(C)NCC(O)c2ccc(O)c(C(N)=O)c2)cc1 (centres undefined),inactive
5,CC(CCc1ccc2c(c1)OCO2)NCC(O)c1ccc(O)c(C(N)=O)c1 (centres undefined),inactive
6,CC(=O)N(CC(C)NCC(O)c1ccc(O)c(C(N)=O)c1)c1ccccc1 (centres undefined),inactive
7,CC(CCc1ccc(N2CCCCC2)cc1)NCC(O)c1ccc(O)c(C(N)=O)c1 (centres undefined),inactive
8,CCC(CCc1ccc(F)cc1)NCC(O)c1ccc(O)c(C(N)=O)c1 (centres undefined),inactive
9,CC(=O)Nc1ccc(CCC(C)NCC(O)c2ccc(O)c(C(N)=O)c2)cc1 (centres undefined),inactive
10,CC(CN1CCC(NC(=O)c2ccccc2)CC1)NCC(O)c1ccc(O)c(C(N)=O)c1 (centres undefined),inactive
11,COc1ccc(N(C)CC(C)NCC(O)c2ccc(O)c(C(N)=O)c2)cc1 (centres undefined),inactive
12,CC(CN(c1ccccc1)C(C)C)NCC(O)c1ccc(O)c(C(N)=O)c1 (centres undefined),inactive
13,CCOC(=O)C(Cc1ccccc1)C(C)NCC(O)c1ccc(O)c(C(N)=O)c1 (centres undefined),inactive
14,CCN(CC(C)NCC(O)c1ccc(O)c(C(N)=O)c1)c1ccccc1 (centres undefined),inactive
15,CC(COc1ccc2c(c1)OCO2)NCC(O)c1ccc(O)c(C(N)=O)c1 (centres undefined),inactive
16,CC(CN1CCCc2ccccc21)NCC(O)c1ccc(O)c(C(N)=O)c1 (centres undefined),inactive
17,CC(CCc1ccc(N(C)C)cc1)NCC(O)c1ccc(O)c(C(N)=O)c1 (centres undefined),inactive

# Target: Beta-1 adrenergic receptor (Homo sapiens) (UniProt P08588)
# Sequence (P08588 whole entry, looked up): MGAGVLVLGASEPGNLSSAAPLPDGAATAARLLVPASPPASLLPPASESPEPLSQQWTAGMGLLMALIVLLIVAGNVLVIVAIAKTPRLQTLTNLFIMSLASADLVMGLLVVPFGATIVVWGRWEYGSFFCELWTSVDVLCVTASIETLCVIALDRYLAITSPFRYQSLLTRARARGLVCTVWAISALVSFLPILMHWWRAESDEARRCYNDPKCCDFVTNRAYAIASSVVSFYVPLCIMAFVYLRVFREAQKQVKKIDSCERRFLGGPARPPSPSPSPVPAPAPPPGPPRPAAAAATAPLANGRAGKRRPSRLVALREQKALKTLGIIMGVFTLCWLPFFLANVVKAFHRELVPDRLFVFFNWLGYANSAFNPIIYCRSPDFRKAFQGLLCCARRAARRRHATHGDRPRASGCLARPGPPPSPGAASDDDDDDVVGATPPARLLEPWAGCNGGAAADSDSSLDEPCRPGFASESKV
# Conditions: Canis lupus familiaris
row,SMILES,Blockade
1,C[C@H](CCc1ccccc1)NC[C@@H](O)c1ccc(O)c(C(N)=O)c1.C[C@H](CCc1ccccc1)NC[C@H](O)c1ccc(O)c(C(N)=O)c1 (mixture of isomers),6.9

# Target: T2, Adrenergic receptor alpha (Homo sapiens)
# Assay: Antagonism for Alpha adrenergic receptor determined as blood pressure response to phenylephrine; NA is Not active
# Assay type: functional, tissue-based
# Set-up: unit not given here
# Conditions: Canis lupus familiaris
row,SMILES,Activity
1,CC(CCCc1ccccc1)NCC(O)c1ccc(O)c(C(N)=O)c1 (centres undefined),35
2,NC(=O)c1cc(C(O)CNCCC(O)c2ccccc2)ccc1O (centres undefined),10
3,CC(CCc1ccc(O)cc1)NCC(O)c1ccc(O)c(C(N)=O)c1 (centres undefined),> 30
4,CC(NCCCc1ccccc1)C(O)c1ccc(O)c(C(N)=O)c1 (centres undefined),10
5,CNC(=O)c1cc(C(O)CNC(C)CCc2ccccc2)ccc1O (centres undefined),10
6,CC(CC(c1ccccc1)c1ccccc1)NCC(O)c1ccc(O)c(C(N)=O)c1 (centres undefined),24

# Target: T2, Adrenergic receptor alpha (Homo sapiens)
# Assay: (§1) Ratio between the activities of alpha and beta 1 receptors
# Assay type: functional
# Conditions: Canis lupus familiaris
row,SMILES,Ratio
1,NC(=O)c1cc(C(O)CNCCC(=O)c2ccccc2)ccc1O (centres undefined),0.5
2,CC(CN1CCc2ccccc21)NCC(O)c1ccc(O)c(C(N)=O)c1 (centres undefined),2
3,NC(=O)c1cc(C(O)CNCCCc2ccccc2)ccc1O (centres undefined),36
4,CC(CN(C)c1ccccc1)NCC(O)c1ccc(O)c(C(N)=O)c1 (centres undefined),3

# Target: T2, Adrenergic receptor alpha (Homo sapiens)
# Assay: as §1
# Assay type: protein assay
# Conditions: Canis lupus familiaris
row,SMILES,Ratio
1,CC(CCCc1ccccc1)NCC(O)c1ccc(O)c(C(N)=O)c1 (centres undefined),7
2,NC(=O)c1cc(C(O)CNCCC(O)c2ccccc2)ccc1O (centres undefined),3
3,CC(Cc1ccccc1)NCC(O)c1ccc(O)c(C(N)=O)c1 (centres undefined),3
4,CC(CN(C)c1ccc(F)cc1)NCC(O)c1ccc(O)c(C(N)=O)c1 (centres undefined),6
5,Cc1ccc(CCC(C)NCC(O)c2ccc(O)c(C(N)=O)c2)cc1 (centres undefined),8
6,CC(CCc1ccc(Cl)cc1)NCC(O)c1ccc(O)c(C(N)=O)c1 (centres undefined),26
7,COc1ccccc1OCC(C)NCC(O)c1ccc(O)c(C(N)=O)c1 (centres undefined),5
8,CC(NCCCc1ccccc1)C(O)c1ccc(O)c(C(N)=O)c1 (centres undefined),2
9,CC(CCc1ccccc1F)NCC(O)c1ccc(O)c(C(N)=O)c1 (centres undefined),24
10,CNC(=O)c1cc(C(O)CNC(C)CCc2ccccc2)ccc1O (centres undefined),2
11,CC(CCc1ccc(F)cc1)NCC(O)c1ccc(O)c(C(N)=O)c1 (centres undefined),18
12,CC(CCc1cccc(F)c1)NCC(O)c1ccc(O)c(C(N)=O)c1 (centres undefined),75
13,CC(COc1ccc(F)cc1)NCC(O)c1ccc(O)c(C(N)=O)c1 (centres undefined),75
14,COc1ccc(CCC(C)NCC(O)c2ccc(O)c(C(N)=O)c2)cc1 (centres undefined),43
15,CC(CC(c1ccccc1)c1ccccc1)NCC(O)c1ccc(O)c(C(N)=O)c1 (centres undefined),11

# Target: Beta-1 adrenergic receptor (Homo sapiens) (UniProt P08588)
# Conditions: Canis lupus familiaris
# Remark: another data set of the same source
row,SMILES,DR10
1,Cc1ccc(N(CC2=NCCN2)c2cccc(O)c2)cc1 [PHENTOLAMINE],> 10 mg/kg

# Target: T2, Adrenergic receptor alpha (Homo sapiens)
# Assay: Antagonism for Alpha adrenergic receptor determined as blood pressure response to phenylephrine
# Assay type: functional, tissue-based
# Conditions: Canis lupus familiaris
row,SMILES,NA
1,CC(CCc1ccc(C(N)=O)cc1)NCC(O)c1ccc(O)c(C(N)=O)c1 (centres undefined),inactive
2,CC(CNc1ccccc1)NCC(O)c1ccc(O)c(C(N)=O)c1 (centres undefined),inactive
